Data as given in ChEMBL document CHEMBL3297652, “Acantholactam and pre-neo-kauluamine, manzamine-related alkaloids from the Indonesian marine sponge Acanthostrongylophora ingens” (J Nat Prod, 2014).
pIC50: −log10 of the molar value.

What was measured:
HeLa = test: Cytotoxicity against human HeLa cells after 3 days by MTT assay; format: functional, cell-based; settings: 72 h
How it was run: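 HeLa cells were used, following a previously reported procedure. The result was expressed as an IC50 in μM.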

[1] = Inhibition of chymotrypsin-like activity of rat liver proteasome using fluorogenic substrates for 6 hrs
How it was run: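 The chymotrypsin-like activity of the proteasome was measured by a previously reported procedure. Inhibition was expressed as an IC50 in μM.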

[2] = tested on: Macrophage (Homo sapiens); test: Inhibition of cholesterol ester accumulation in human monocyte-derived macrophages at 20 uM

pIC50 [1]	SMILES	pIC50 (HeLa)	inhibition at 20 µM [2] [%]
6.89	O[C@@H]1CC[C@@]23C[C@]45CN6CCCC/C=C\CC[C@](O)(C=C(c7nccc8c7[nH]c7ccccc78)[C@@H]4CC6)[C@@H]5N2CC[C@@H]1O[C@@]12CC[C@@H](O3)[C@@H](O)CCN1[C@@H]1[C@]3(CN4CCCC/C=C\CC[C@]1(O)C=C(c1nccc5c1[nH]c1ccccc15)[C@@H]3CC4)C2	5.27	92
4.48	O=C(O)/C=C\CCCN1C(=O)C[C@]23CN4CCCC/C=C\CC[C@](O)(C=C(c5nccc6c5[nH]c5ccccc56)[C@@H]2CC4)[C@H]13	< 4.30	0
6.47	O[C@@H]1CC[C@@]23C[C@]45CN6CCCC/C=C\CC[C@](O)(C=C(c7nccc8c7[nH]c7ccccc78)[C@@H]4CC6)[C@@H]5N2CC[C@@H]1O3	4.80	91

SMILES	pIC50 [1]	pIC50 (HeLa)	inhibition at 20 µM [2] [%]
O[C@]12C=C(c3nccc4c3[nH]c3ccccc34)[C@@H]3CCN(CCCC/C=C\CC1)C[C@@]31C[C@@H]3/C=C\CCCCN3[C@H]12 [MANZAMINE A]	5.70	4.89	80
